Assay results: PubChem BioAssay AID623885 (Vanderbilt Specialized Chemistry Center, 2012)
Calls of active or inactive are those of the source.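 How the source made its calls: active means mean half-maximal effective concentration under 30 µM; inactive means the rest.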

The compounds below were run against Metabotropic glutamate receptor 3 (Rattus norvegicus) (UniProt P31422) (assay: inhibition of glutamate response at mGlu3 – thallium flux, HEK/GIRK cells, rat, dose response (AID 623885)). Details: HEK293 GIRK rat mGlu3, thallium flux fluorescence.
In short: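 System: HEK cells stably co-expressing GIRK channels, M4 muscarinic receptor, rat mGlu3 / Medium: HEPES-buffered HBSS / Incubation: dye loading 1 h room temperature, compounds ~2.5 min / Measured by: thallium influx through GIRK, FluoZin-2 AM fluorescence / Probe or stimulus: thallium buffer ± agonist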

Metabotropic glutamate receptor 3 (Rattus norvegicus), sequence (P31422 whole entry, looked up): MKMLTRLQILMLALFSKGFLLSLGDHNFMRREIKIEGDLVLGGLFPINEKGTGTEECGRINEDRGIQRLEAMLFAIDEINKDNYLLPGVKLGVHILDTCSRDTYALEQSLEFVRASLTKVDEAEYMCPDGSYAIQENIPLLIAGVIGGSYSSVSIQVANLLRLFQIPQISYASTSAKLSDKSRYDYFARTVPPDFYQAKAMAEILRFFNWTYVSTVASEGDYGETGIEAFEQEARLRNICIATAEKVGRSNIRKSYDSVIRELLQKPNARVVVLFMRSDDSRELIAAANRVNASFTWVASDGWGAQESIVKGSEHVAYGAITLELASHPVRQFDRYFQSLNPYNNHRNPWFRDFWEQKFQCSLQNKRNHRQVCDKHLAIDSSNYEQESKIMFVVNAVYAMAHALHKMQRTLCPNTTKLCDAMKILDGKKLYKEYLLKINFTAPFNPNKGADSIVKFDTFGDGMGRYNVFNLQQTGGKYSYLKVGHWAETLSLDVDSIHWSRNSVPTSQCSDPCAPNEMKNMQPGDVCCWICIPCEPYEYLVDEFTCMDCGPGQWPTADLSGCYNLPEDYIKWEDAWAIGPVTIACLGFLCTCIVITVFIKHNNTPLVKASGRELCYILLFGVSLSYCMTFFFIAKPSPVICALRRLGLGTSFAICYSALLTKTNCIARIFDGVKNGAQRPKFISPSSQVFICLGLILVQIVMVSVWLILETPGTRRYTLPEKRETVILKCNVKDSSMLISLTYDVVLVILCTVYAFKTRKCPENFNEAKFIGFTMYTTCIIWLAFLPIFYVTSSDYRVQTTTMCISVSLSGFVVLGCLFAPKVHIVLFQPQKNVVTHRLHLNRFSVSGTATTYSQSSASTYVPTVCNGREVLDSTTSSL

IC50	Compound
2460 nM	COc1ccc(C#Cc2ccc(C(=O)N3CCCC(CO)C3)cc2)cc1 (stereo not given)

Same assay, conditions: HEK293 GIRK rat mGlu3, thallium flux fluorescence; at 30 µM (top of the series)

percent of glutamate max response	Compound
51.6	O=C(c1ccc(C#Cc2ccc(Cl)cc2)cc1)N1CCC(O)CC1
inactive	COc1ccc(C#Cc2ccc(C(=O)N3CCC4CCCCC4C3)cc2)cc1 (stereo not given)
37.7	O=C(c1ccc(C#CCOc2ccccc2)cc1)N1CCC(O)CC1

The remaining lines, values behind:

Compound	percent of glutamate max response
CC(C)(C)OC(=O)N1CCC(NC(=O)CN2CCc3cc(C#Cc4ccccc4)ccc3C2=O)CC1	33.8
O=C(c1ccc(C#CCN2C(=O)c3ccccc3C2=O)cc1)N1CCC(O)CC1	inactive
COc1ccc(C#Cc2ccc(C(=O)N3CCN(C(C)C)CC3)cc2)cc1	1.26
CCN1CCC[C@H]1CNC(=O)c1ccc(C#Cc2ccc(OC)cc2)cc1	5.77
COc1ccc(C#Cc2ccc(C(=O)NCCO)cc2)cc1	inactive
O=C(c1ccc(C#CCCCCO)cc1)N1CCC(O)CC1	inactive
